Results from ChEMBL document CHEMBL2021884, “Azaindenoisoquinolines as topoisomerase I inhibitors and potential anticancer agents: a systematic study of structure-activity relationships” (2012).
Activity calls are given as the source filed them. The rule behind the calls is not given here.

Legend:
DU-145 [1] = assay: Growth inhibition of human DU145 cells after 48 hrs by sulforhodamine B assay; type: functional; conditions: DU-145, 48 h
How it was run: (§1)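 NCI 60-cell-line screen: cells exposed 48 h to five 10-fold dilutions starting at 100 μM (range 10−4 to 10−8 M), then stained with sulforhodamine B. Optical densities relative to control plotted against log concentration. GI50 interpolated between points above and below 50% growth. Single determinations.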

SN12C [2] = assay: Growth inhibition of human SN12C cells after 48 hrs by sulforhodamine B assay; type: functional; how it was run: as §1
OVCAR-3 [3] = assay: Growth inhibition of human OVCAR3 cells after 48 hrs by sulforhodamine B assay; type: functional; conditions: OVCAR-3, 48 h; how it was run: as §1
HCT-116 [4] = assay: Growth inhibition of human HCT116 cells after 48 hrs by sulforhodamine B assay; type: functional; conditions: HCT-116, 48 h; how it was run: as §1
HOP-62 [5] = assay: Growth inhibition of human HOP62 cells after 48 hrs by sulforhodamine B assay; type: functional; conditions: HOP-62, 48 h; how it was run: as §1
MCF7 [6] = assay: Growth inhibition of human MCF7 cells after 48 hrs by sulforhodamine B assay; type: functional; conditions: MCF7, 48 h; how it was run: as §1
SF-539 [7] = assay: Growth inhibition of human SF539 cells after 48 hrs by sulforhodamine B assay; type: functional; conditions: SF-539, 48 h; how it was run: as §1
UACC-62 [8] = assay: Growth inhibition of human UACC62 cells after 48 hrs by sulforhodamine B assay; type: functional; conditions: UACC-62, 48 h; how it was run: as §1
[9] = molecular target: T1, DNA topoisomerase 1 (Homo sapiens) (UniProt P11387); assay: Inhibition of human recombinant topoisomerase 1-mediated DNA cleavage using [32P]-3'-end-labeled 117-bp DNA fragment as substrate at 0.1 to 100 uM after 20 mins by SDS-PAGE analysis
T1 sequence (whole entry): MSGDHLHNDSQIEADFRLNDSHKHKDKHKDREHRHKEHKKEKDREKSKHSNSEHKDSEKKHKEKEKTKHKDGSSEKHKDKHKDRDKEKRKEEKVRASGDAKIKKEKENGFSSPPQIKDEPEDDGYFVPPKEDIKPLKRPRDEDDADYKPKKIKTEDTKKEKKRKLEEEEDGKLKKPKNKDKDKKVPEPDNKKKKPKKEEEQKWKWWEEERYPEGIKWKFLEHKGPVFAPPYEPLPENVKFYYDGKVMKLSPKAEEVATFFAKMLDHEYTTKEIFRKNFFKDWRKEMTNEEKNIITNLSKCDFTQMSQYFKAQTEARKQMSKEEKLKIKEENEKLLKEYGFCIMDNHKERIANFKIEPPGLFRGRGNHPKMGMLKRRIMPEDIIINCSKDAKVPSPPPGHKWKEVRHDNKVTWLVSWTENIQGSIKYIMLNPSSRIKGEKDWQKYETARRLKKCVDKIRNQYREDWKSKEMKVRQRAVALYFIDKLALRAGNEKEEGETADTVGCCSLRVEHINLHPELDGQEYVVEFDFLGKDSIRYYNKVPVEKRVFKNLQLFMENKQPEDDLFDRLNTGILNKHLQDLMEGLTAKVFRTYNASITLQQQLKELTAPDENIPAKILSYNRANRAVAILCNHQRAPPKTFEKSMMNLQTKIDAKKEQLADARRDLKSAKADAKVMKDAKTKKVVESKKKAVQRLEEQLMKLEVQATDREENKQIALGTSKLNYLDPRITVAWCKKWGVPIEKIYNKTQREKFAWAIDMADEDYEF
How it was run: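 Human Top1 expressed in baculovirus and purified. Substrate is a 117-bp oligonucleotide carrying the pBluescript SK(−) cleavage sites, 3′-end-labeled by Klenow fill-in with [α-32P]dGTP. Compound at 0.1, 1, 10, 100 μM; reaction stopped with 0.5% SDS (final) plus formamide loading dye.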

HCT-116 [10] = assay: Growth inhibition of human HCT116 cells at 10 uM after 48 hrs by sulforhodamine B assay; type: functional, cell-based
How it was run: (§2)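 NCI screen single-concentration test at 10 μM, 48 h exposure, sulforhodamine B staining. Optical density read relative to untreated control. Used as initial testing to decide whether multi-dose GI50 testing was warranted.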

MCF7 [11] = assay: Growth inhibition of human MCF7 cells at 10 uM after 48 hrs by sulforhodamine B assay; type: functional, cell-based; how it was run: as §2
OVCAR-3 [12] = assay: Growth inhibition of human OVCAR3 cells at 10 uM after 48 hrs by sulforhodamine B assay; type: functional, cell-based; how it was run: as §2
HOP-62 [13] = assay: Growth inhibition of human HOP62 cells at 10 uM after 48 hrs by sulforhodamine B assay; type: functional, cell-based; how it was run: as §2
DU-145 [14] = assay: Growth inhibition of human DU145 cells at 10 uM after 48 hrs by sulforhodamine B assay; type: functional, cell-based; how it was run: as §2
UACC-62 [15] = assay: Growth inhibition of human UACC62 cells at 10 uM after 48 hrs by sulforhodamine B assay; type: functional, cell-based; how it was run: as §2
SF-539 [16] = assay: Growth inhibition of human SF539 cells at 10 uM after 48 hrs by sulforhodamine B assay; type: functional, cell-based; how it was run: as §2
SN12C [17] = assay: Growth inhibition of human SN12C cells at 10 uM after 48 hrs by sulforhodamine B assay; type: functional, cell-based; how it was run: as §2
[18] = molecular target: T1, DNA topoisomerase 1 (Homo sapiens); assay: Inhibition of human recombinant topoisomerase 1-mediated DNA cleavage using [32P]-3'-end-labeled 117-bp DNA fragment as substrate at 100 uM after 20 mins by SDS-PAGE analysis
How it was run: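 Human recombinant Top1 purified from baculovirus. Substrate: 117-bp oligonucleotide 3′-end-labeled by Klenow fill-in with [α-32P]dGTP, ~2 nM. Compounds tested at 0.1–100 μM. Stopped with 0.5% SDS plus formamide loading dye. Cleavage sites scored on gel.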

GI50 (DU-145 [1])	GI50 (OVCAR-3 [3])	GI50 (HCT-116 [4])	GI50 (MCF7 [6])	inhibition [9]	inhibition [18]	SMILES	GI50 (SN12C [2])	GI50 (HOP-62 [5])	GI50 (SF-539 [7])	GI50 (UACC-62 [8])	growth inhibition (GI) (HCT-116 [10])	growth inhibition (GI) (MCF7 [11])	growth inhibition (GI) (OVCAR-3 [12])	growth inhibition (GI) (HOP-62 [13])	growth inhibition (GI) (DU-145 [14])	growth inhibition (GI) (UACC-62 [15])	growth inhibition (GI) (SF-539 [16])	growth inhibition (GI) (SN12C [17])
51 nM	140 nM	74 nM	24 nM	Active	–	COc1cnc2c(c1)C(=O)c1c-2n(CCCN(C)C)c(=O)c2cc([N+](=O)[O-])ccc12	57 nM	54 nM	78 nM	52 nM	–	–	–	–	–	–	–	–
40 nM	110 nM	50 nM	20 nM	Active	–	COc1cnc2c(c1)C(=O)c1c-2n(CCCN2CCOCC2)c(=O)c2cc([N+](=O)[O-])ccc12	43 nM	51 nM	35 nM	40 nM	–	–	–	–	–	–	–	–
–	–	–	–	Active	–	COc1cc2c3c(n(CCCN(C)C)c(=O)c2cc1OC)-c1cccnc1C3=O	–	–	–	–	Active	Active	Active	Active	Active	Active	Active	Active
880 nM	2900 nM	1500 nM	130 nM	Active	–	COc1cnc2c(c1)C(=O)c1c-2n(CCCN(C)C)c(=O)c2cc(OC)c(OC)cc12	3600 nM	920 nM	1100 nM	3900 nM	–	–	–	–	–	–	–	–
–	–	–	–	Active	–	COc1ccc2c(n1)C(=O)c1c-2n(CCCN2CCOCC2)c(=O)c2cc(OC)c(OC)cc12	–	–	–	–	Active	Active	Active	Active	Active	–	Active	Active
–	–	–	–	Active	–	COc1ccc2c(n1)C(=O)c1c-2n(CCCN(C)C)c(=O)c2cc(OC)c(OC)cc12	–	–	–	–	Active	Active	Active	Active	Active	Active	Active	Active
340 nM	310 nM	330 nM	100 nM	Active	–	COc1cnc2c(c1)C(=O)c1c-2n(CCCN2CCOCC2)c(=O)c2cc(OC)c(OC)cc12	340 nM	240 nM	270 nM	220 nM	–	–	–	–	–	–	–	–
310 nM	370 nM	220 nM	52 nM	Active	–	COc1cc2c3c(n(CCCN4CCOCC4)c(=O)c2cc1OC)-c1ncccc1C3=O	520 nM	300 nM	–	100 nM	–	–	–	–	–	–	–	–
–	–	–	–	Active	–	COc1cc2c3c(n(CCCN(C)C)c(=O)c2cc1OC)-c1cnccc1C3=O	–	–	–	–	–	Active	Active	Active	Active	Active	Active	Active
1700 nM	3600 nM	1600 nM	440 nM	Active	–	COc1cc2c3c(n(CCCN(C)C)c(=O)c2cc1OC)-c1ncccc1C3=O	3200 nM	3400 nM	4100 nM	13000 nM	–	–	–	–	–	–	–	–
2900 nM	7400 nM	620 nM	3900 nM	Active	–	COc1cc2c3c(n(CCCN(C)C)c(=O)c2cc1OC)-c1ccncc1C3=O	8500 nM	6500 nM	12000 nM	> 100000 nM	–	–	–	–	–	–	–	–
300 nM	940 nM	340 nM	210 nM	Active	–	COc1cnc2c(c1)C(=O)c1c-2n(CCCN(C)C)c(=O)c2ccccc12	260 nM	300 nM	570 nM	540 nM	–	–	–	–	–	–	–	–
7600 nM	12000 nM	390 nM	1900 nM	Active	–	COc1cc2c3c(n(CCCN4CCOCC4)c(=O)c2cc1OC)-c1ccncc1C3=O	5900 nM	5000 nM	> 100000 nM	85000 nM	–	–	–	–	–	–	–	–
4800 nM	–	–	1900 nM	–	Active	COc1cc2c3c(n(C)c(=O)c2cc1OC)-c1cc2c(cc1C3=O)OCO2	26000 nM	2800 nM	1700 nM	560 nM	–	–	–	–	–	–	–	–
3600 nM	6300 nM	2500 nM	600 nM	Active	–	COc1cnc2c(c1)C(=O)c1c-2n(CCCN2CCOCC2)c(=O)c2ccccc12	2600 nM	4100 nM	3500 nM	1700 nM	–	–	–	–	–	–	–	–
24000 nM	24000 nM	2500 nM	4100 nM	Active	–	COc1cc2c3c(n(CCCN4CCOCC4)c(=O)c2cc1OC)-c1cnccc1C3=O	16000 nM	6500 nM	40000 nM	48000 nM	–	–	–	–	–	–	–	–

SMILES	GI50 (DU-145 [1])	GI50 (OVCAR-3 [3])	GI50 (HCT-116 [4])	GI50 (MCF7 [6])	inhibition [9]	inhibition [18]	GI50 (SN12C [2])	GI50 (HOP-62 [5])	GI50 (SF-539 [7])	GI50 (UACC-62 [8])	growth inhibition (GI) (HCT-116 [10])	growth inhibition (GI) (MCF7 [11])	growth inhibition (GI) (OVCAR-3 [12])	growth inhibition (GI) (HOP-62 [13])	growth inhibition (GI) (DU-145 [14])	growth inhibition (GI) (UACC-62 [15])	growth inhibition (GI) (SF-539 [16])	growth inhibition (GI) (SN12C [17])
CC[C@@]1(O)C(=O)OCc2c1cc1n(c2=O)Cc2cc3ccccc3nc2-1 [CAMPTOTHECIN]	–	–	–	13 nM	–	–	–	–	–	–	–	–	–	–	–	–	–	–
